Calls of active or inactive are those of the source. No cut-off for these calls is given here.
Columns and labels:
Homo sapiens = organism: Homo sapiens; assay: Inhibition of HDAC isolated from human K562 cells at 0.1 to 100 uM using Fluor-de-Lys as substrate after 15 mins by fluorescence assay
[1] = biological target: T1, NAD-dependent protein deacetylase sirtuin-1 (Homo sapiens) (UniProt Q96EB6); assay: Inhibition of SIRT1 in human U373 cells assessed as increase of histone H4 acetylation after 8 hrs by Western blotting method; assay type: cell-based
T1 sequence (whole entry): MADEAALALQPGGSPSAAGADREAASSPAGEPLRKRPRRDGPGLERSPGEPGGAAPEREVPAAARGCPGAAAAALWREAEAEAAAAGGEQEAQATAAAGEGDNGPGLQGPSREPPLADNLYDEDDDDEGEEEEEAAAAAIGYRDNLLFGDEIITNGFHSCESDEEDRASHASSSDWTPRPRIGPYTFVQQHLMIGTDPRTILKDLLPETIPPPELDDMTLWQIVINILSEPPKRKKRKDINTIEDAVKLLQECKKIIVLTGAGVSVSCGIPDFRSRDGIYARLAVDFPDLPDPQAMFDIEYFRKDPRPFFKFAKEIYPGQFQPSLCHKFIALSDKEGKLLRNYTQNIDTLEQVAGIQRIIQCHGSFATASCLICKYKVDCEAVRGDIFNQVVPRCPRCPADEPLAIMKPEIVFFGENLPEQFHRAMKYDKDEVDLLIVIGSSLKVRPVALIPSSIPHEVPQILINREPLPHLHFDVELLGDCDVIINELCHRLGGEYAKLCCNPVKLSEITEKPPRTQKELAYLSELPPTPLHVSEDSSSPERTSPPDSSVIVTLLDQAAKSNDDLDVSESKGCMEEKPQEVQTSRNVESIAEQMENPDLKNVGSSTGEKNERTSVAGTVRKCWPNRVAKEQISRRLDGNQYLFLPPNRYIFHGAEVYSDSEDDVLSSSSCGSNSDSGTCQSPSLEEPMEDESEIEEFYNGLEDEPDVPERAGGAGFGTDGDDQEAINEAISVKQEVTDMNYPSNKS

Hs 683 [2] = assay: Inhibition of spheroid forming capacity of human Hs683 cells assessed as decrease in volume of multicellular tumor spheroids at 5 to 10 uM treated for 24 hrs measured after 96 hrs by bright field microscopic method; assay type: functional, cell-based
How it was run: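 Spheroids formed from 1 × 10^3 cells in 25 μL. Cells were pretreated 24 h with compound then left untreated 96 h, or untreated spheroids were cultured 96 h with compound. Surface measured from bright-field images; volume in voxels from 3D plots after image segmentation. Mean ± SD of three independent experiments.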

SW1573/2R120 = assay: Antiproliferative activity against human SW1573/2R120 cells overexpressing ABCC1/LRP after 72 hrs by MTT assay; assay type: functional, cell-based
How it was run: (§1)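 MTT assay: cells in RPMI 1640 with 10% heat-inactivated FCS at 37 °C and 5% CO2 were seeded 24 h before treatment. They were exposed 72 h to compound at 0.01–100 μM, with DMSO as solvent.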

A2780cis = assay: Antiproliferative activity against human A2780cis cells after 72 hrs by MTT assay; assay type: functional, cell-based; how it was run: as §1
KB 3-1 = assay: Antiproliferative activity against human KB-3-1 cells after 72 hrs by MTT assay; assay type: functional, cell-based; how it was run: as §1
[3] = biological target: T1, NAD-dependent protein deacetylase sirtuin-1 (Homo sapiens); assay: Inhibition of SIRT1 in human U373 cells assessed as increase of histone H4 acetylation at 10 uM after 8 hrs by Western blotting method relative to control; assay type: cell-based
[4] = biological target: T2, NAD-dependent protein deacetylase sirtuin-2 (Homo sapiens) (UniProt Q8IXJ6); assay: Inhibition of SIRT2 in human U373 cells assessed as increase of alpha-tubulin acetylation at 5 uM after 8 hrs by Western blotting method relative to control; assay type: cell-based
T2 sequence (whole entry): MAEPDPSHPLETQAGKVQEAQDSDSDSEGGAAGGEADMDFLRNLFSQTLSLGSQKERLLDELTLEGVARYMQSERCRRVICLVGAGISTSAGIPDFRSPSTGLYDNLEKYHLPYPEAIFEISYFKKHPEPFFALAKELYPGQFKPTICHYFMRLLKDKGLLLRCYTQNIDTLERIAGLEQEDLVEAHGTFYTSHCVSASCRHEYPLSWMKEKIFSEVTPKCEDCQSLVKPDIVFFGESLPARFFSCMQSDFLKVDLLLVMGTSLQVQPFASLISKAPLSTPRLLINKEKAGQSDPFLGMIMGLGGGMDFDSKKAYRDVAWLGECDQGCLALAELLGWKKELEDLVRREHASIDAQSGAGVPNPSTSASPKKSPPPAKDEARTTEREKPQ

[5] = biological target: T2, NAD-dependent protein deacetylase sirtuin-2 (Homo sapiens); assay: Inhibition of SIRT2 in human Hs683 cells assessed as increase of alpha-tubulin acetylation at 10 uM after 8 hrs by Western blotting method relative to control; assay type: cell-based
Hs 683 [6] = assay: Cell cycle arrest in human Hs683 cells assessed as accumulation at sub-G1 phase at IC50 for MTT assay after 24 to 48 hrs by propidium iodide staining-based flow cytometry; assay type: functional
How it was run: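 Cells were exposed to compound at the IC50 for each line from the 72 h MTT assay, or to a reference HDAC inhibitor at 2 μM. Cell cycle distribution was analyzed after 24 and 48 h. Results are mean ± SD of three independent experiments, with p values against control cells.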

RPMI-8226 = assay: Growth inhibition of human RPMI8226 cells after 48 hrs by SRB assay; assay type: functional; conditions: RPMI-8226, 48 h
NCI-H522 = assay: Growth inhibition of human NCI-H522 cells after 48 hrs by SRB assay; assay type: functional; conditions: NCI-H522, 48 h
SNB-19 = assay: Growth inhibition of human SNB19 cells after 48 hrs by SRB assay; assay type: functional; conditions: SNB-19, 48 h
U-251 = assay: Growth inhibition of human U251 cells after 48 hrs by SRB assay; assay type: functional; conditions: U-251, 48 h
LOX IMVI = assay: Growth inhibition of human LOXIMVI cells after 48 hrs by SRB assay; assay type: functional
IGROV-1 = assay: Growth inhibition of human IGROV1 cells after 48 hrs by SRB assay; assay type: functional; conditions: IGROV-1, 48 h
OVCAR-3 = assay: Growth inhibition of human OVCAR3 cells after 48 hrs by SRB assay; assay type: functional; conditions: OVCAR-3, 48 h
OVCAR-4 = assay: Growth inhibition of human OVCAR4 cells after 48 hrs by SRB assay; assay type: functional; conditions: OVCAR-4, 48 h
NCI/ADR-RES = assay: Growth inhibition of human NCI-ADR-RES cells after 48 hrs by SRB assay; assay type: functional
PC-3 = assay: Growth inhibition of human PC3 cells after 48 hrs by SRB assay; assay type: functional; conditions: PC-3, 48 h
MCF7 = assay: Growth inhibition of human MCF7 cells after 48 hrs by SRB assay; assay type: functional; conditions: MCF7, 48 h
BT-549 = assay: Growth inhibition of human BT549 cells after 48 hrs by SRB assay; assay type: functional; conditions: BT-549, 48 h

In the case of `CC(C)(C)OC(=O)Nc1ccc2c(c1)C(NC(=O)Nc1cccc(C#N)c1)CC(C)(C)O2` (configuration not stated), the inhibition (Homo sapiens) is reported as “inactive”, the inhibition [1] is reported as “Dose-dependent effect” and the inhibition (Hs 683 [2]) is reported as “Active”. The Activity (SW1573/2R120) was “Active”, the Activity (A2780cis) was “Active” and the Activity (KB 3-1) was “Active”. It also gave a fold change (FC) [3] of 4.1, a fold change (FC) [4] of 5.9 and a fold change (FC) [5] of 1.6. The Activity (Hs 683 [6]) was “inactive”, the GI50 (RPMI-8226) was 1.62 µM and the GI50 (NCI-H522) was 3.24 µM. It also gave a GI50 (SNB-19) of 3.72 µM, a GI50 (U-251) of 1.48 µM and a GI50 (LOX IMVI) of 1.62 µM. The GI50 (IGROV-1) was 6.31 µM, the GI50 (OVCAR-3) was 2.29 µM and the GI50 (OVCAR-4) was 1.78 µM. The GI50 (NCI/ADR-RES) was 3.09 µM, the GI50 (PC-3) was 0.759 µM and the GI50 (MCF7) was 2.14 µM. It also gave a GI50 (BT-549) of 3.8 µM.

From ChEMBL document CHEMBL4052637, “Discovery and Characterization of R/S-N-3-Cyanophenyl-N'-(6-tert-butoxycarbonylamino-3,4-dihydro-2,2-dimethyl-2H-1-benzopyran-4-yl)urea, a New Histone Deacetylase Class III Inhibitor Exerting Antiproliferative Activity against Cancer Cell Lines” (J Med Chem, 2017)
